According to the EternaBench riboswitch data:

Columns and labels:
MS2 coat protein [1] = assay: apparent Kd, MS2 coat protein; higher = weaker binding; RNA-MaP array; tryptophan 2.4 mM where present
How it was run: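 Each design was made on Illumina sequencing-chip clusters by stalled E. coli RNA polymerase and titrated with SNAP-549-labelled MS2 coat protein from 0.7 or 1.5 nM, doubling to 3 µM, in the absence and then the presence of constant ligand. The buffer was 100 mM Tris-HCl pH 7.5, 80 mM KCl, 4 mM MgCl2, BSA, DTT, yeast tRNA and Tween-20. The apparent Kd is the median of filtered per-cluster fits of binding curves, with green signal normalised to red-channel RNA signal and control-cluster median Fmax.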

MS2 coat protein [2] = assay: apparent Kd, MS2 coat protein; higher = weaker binding; RNA-MaP array
How it was run: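 The designed RNAs, transcribed from sequenced DNA templates on an Illumina sequencing chip, were incubated with fluorescently labeled MS2 coat protein at room temperature. Protein ranged from 1.5 nM to 3 μM, with 0.8–1.5 h incubation at the lowest and 10–20 min at the highest concentrations, in Tris-HCl pH 7.5 buffer with KCl, MgCl2, BSA, DTT, tRNA and Tween20, with or without input ligand. The median of per-cluster binding-curve fits gives the apparent Kd, and designs measured on fewer than 10 clusters were excluded.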

[3] = designed as: ON switch for tryptophan, no ligand
[4] = ligand present: tryptophan, designed as: ON switch for tryptophan
[5] = designed as: OFF switch for tryptophan, no ligand
[6] = ligand present: tryptophan, designed as: OFF switch for tryptophan
[7] = designed as: ON switch for flavin mononucleotide, no ligand
[8] = ligand present: flavin mononucleotide, designed as: ON switch for flavin mononucleotide
[9] = designed as: OFF switch for flavin mononucleotide, no ligand
[10] = ligand present: flavin mononucleotide, designed as: OFF switch for flavin mononucleotide

Sequence	apparent Kd (MS2 coat protein [1]; [3])	apparent Kd (MS2 coat protein [1]; [4])	apparent Kd (MS2 coat protein [2]; [9])	apparent Kd (MS2 coat protein [2]; [10])	also measured
AAAAUAAAAUAAAAGGUGGAAAUAAGGCGGCGAGGACCGGUACGGCCGCCACUCGCGUACAUGAGGAUCACCCAUGUCUGAAAAU	22.4 nM	27.4 nM	–	–	–
AAACAUGAGGAUCACCCAUGUAUGUUAUUACGAGGACCGGUACGGCCGCCACUCGAUAGAGUAGAAGUAAAUUGUAAUUCAUGUU	–	–	–	–	apparent Kd (MS2 coat protein [1]; [5]): 14.3 nM; apparent Kd (MS2 coat protein [1]; [6]): 15.9 nM
AACAUGAGGAUCACCCAUGUACCUUUCGAUCGAGGACCGGUACGGCCGCCACUCGAAAACAUGAGGAUCACCCAUGUUCAACAGG	145 nM	87.4 nM	–	–	–
AACAUGAGGAUCACCCAUGUCCCAUGUGAACGAGGACCGGUACGGCCGCCACUCGAAUGAGGCGGCACAUGAGGAUCACCCACAU	131 nM	196 nM	–	–	–
AACAUGAGGAUCACCCAUGUCCCAUGUGAACGAGGACCGGUACGGCCGCCACUCGACCGAGGCGGCACAUGAGGAUCACCCACAU	234 nM	608 nM	–	–	–
AACGAGUGGCGGCCAUUGGGUGAUCCUCUACGAGGACCGGUACGGCCGCCACUCGAUAACAUGAGGAUCACCCAUGUGCCGAUAA	–	–	–	–	apparent Kd (MS2 coat protein [1]; [5]): 124 nM; apparent Kd (MS2 coat protein [1]; [6]): 133 nM
AAGCGGGCGACGGCCGCCACUUGCCUGUAAUUAGAGAAGGCACAUGAGGAUCACCCAUGUCCCGCAAGGACCGGGUUGCCUCACU	417 nM	84.5 nM	–	–	–
AAUACCGGUCCUCGAGGGUGAUCCUCAUGACGAGGACCGGUACGGCCGCCACUCGAUAACAUGAGGAUCACCCAUGUAAUCGAGU	–	–	–	–	apparent Kd (MS2 coat protein [1]; [5]): 59 nM; apparent Kd (MS2 coat protein [1]; [6]): 56.4 nM
ACAUGAGGAUCACCCAUGUCAUGAGGUUCACGAGGACCGGUACGGCCGCCACUCGACAUGAGGGUCACCCAUGUGAGGAACACCC	305 nM	97 nM	–	–	–
ACAUGAGGAUCACCCAUGUGUGUAAAUCCUCGAGGACCGGUACGGCCGCCACUCGAUUGAGUGUAAGUUGAAUGUAACAUUCAAC	96.2 nM	30.1 nM	–	–	–
ACCGAAAGCUCACAUGAGGAUCACCCAUGUCGAGGACCGGUACGGCCGCCACUCGGCAAAUAUAAGGGUGGACGCGUCUCUGCGU	–	–	–	–	apparent Kd (MS2 coat protein [1]; [5]): 39 nM; apparent Kd (MS2 coat protein [1]; [6]): 79.8 nM
ACGGAUCGGAAACGAUCCGCGGCGCGGGUGCGAGGACCGGUACGGCCGCCACUCGGGUAACAUGAGGAUCACCCAUGUCCGAUUU	–	–	–	–	apparent Kd (MS2 coat protein [1]; [5]): 101 nM; apparent Kd (MS2 coat protein [1]; [6]): 304 nM
ACGUGGAAAAUUUGUGGUGCUGCCUCAGGCCGAGGACCGGUACGGCCGCCACUCGUACAUGAGGAUCACCCAUGUCGAGUCACUG	–	–	–	–	apparent Kd (MS2 coat protein [1]; [5]): 25.4 nM; apparent Kd (MS2 coat protein [1]; [6]): 22.2 nM
ACGUUUUAGUCGGCCGCCACUGUUUUCAUGUUCAACAUGAGGAUCACCCAUGUACCUUUUUUUAUCAGGACCGGGACGUAAUAGA	68.5 nM	27.4 nM	–	–	–
ACUUCGCAUAGGAAAACUAUGUGAAGAAAUCGAGGACCGGUACGGCCGCCACUCGUCCUCAACAUGAGGAUCACCCAUGUAAUAA	–	–	–	–	apparent Kd (MS2 coat protein [1]; [5]): 20.1 nM; apparent Kd (MS2 coat protein [1]; [6]): 37.8 nM
AGAUUCGACACGGCCGCCACUUGUGGUGGAUUAUCCUGUGUCGAACAUGAGGAUCACCCAUGUACAAGGACCGGGUGUUGAGUCU	–	–	–	–	apparent Kd (MS2 coat protein [1]; [5]): 136 nM; apparent Kd (MS2 coat protein [1]; [6]): 73.9 nM
AGCAACAAGUCGGCCGCCACUCAUUUAACAUGAGGAUCACCCAUGUGAAUAACAUGAUUGUAAUAGAGGACCGGGACAGUUGCAU	62.5 nM	31 nM	–	–	–
AGCACGGUGAUGGUAGCCGGACGAUAAGUACGAGGACCGGUACGGCCGCCACUCGAAGUCCUACGACAUGAGGAUCACCCAUGUA	33.2 nM	37.9 nM	–	–	–
AGCCACUCGAGUGAUCCUCACGAGUGGCUACGAGGACCGGUACGGCCGCCACUCGAAUUAACAUGAGGAUCACCCAUGUAAUCUA	81 nM	53.8 nM	–	–	–
AGGUACAGCAGGUGAUUCUGGCUGUACCAACGAGGACCGGUACGGCCGCCACUCGAAUAAACAUGAGGAUCACCCAUGUACAAAU	24.6 nM	21.6 nM	–	–	–
AGGUACGGAAUCCUCAUGUAGUCGUACCAACGAGGACCGGUACGGCCGCCACUCGAAUAAACAUGAGGAUCACCCAUGUAAUAAU	34.4 nM	19.7 nM	–	–	–

Sequence	apparent Kd (MS2 coat protein [1]; [3])	apparent Kd (MS2 coat protein [1]; [4])	apparent Kd (MS2 coat protein [2]; [9])	apparent Kd (MS2 coat protein [2]; [10])	also measured
AGUUCCAGGUCGGCCGCCACUGGCGUGGCCGGUCCUCGGACUUACAUGAGGAUCACCCAUGUGAACAGGACCGGGACCGCAUGGG	–	–	–	–	apparent Kd (MS2 coat protein [1]; [5]): 36.9 nM; apparent Kd (MS2 coat protein [1]; [6]): 28.7 nM
AUUCAUGGAAACAUGACAUACAUAUCCGGUCGAGGACCGGUACGGCCGCCACUCGUUUGGAGGCACAUGAGGAUCACCCAUGUUA	23.9 nM	25.9 nM	–	–	–
CACAGUGCGAAAUUGAAACCGCACGAUCCUCGAGGACCGGUACGGCCGCCACUCGCGCGGGUCGUACAUGAGGAUCACCCAUGUC	262 nM	371 nM	–	–	–
UCACGUCGCCGAGGAUAUGAUUACCGCUCUCCAUCAGAAGGCGGCGCGUGGUCCACAACAUGAGGAUCACCCAUGUCGAUUGAG	–	–	–	–	apparent Kd (MS2 coat protein [2]; [7]): 64.9 nM; apparent Kd (MS2 coat protein [2]; [8]): 10.7 nM
UCCUUUAGACAUGAGGAUCACCCAUGUAGCCUCACUGUUCGUAGAAGGACACCGCUGUUCAAGCUGUAGGAUAUACGGAGGAUC	–	–	468 nM	319 nM	–
UCGUCACAUGUUAGGAUAUUGCUAGGAUCCUAGAACAAGAAGGAACAUGAGGAUCACCCAUGUCAGUGAAUCAU	–	–	23 nM	36 nM	–
UCGUUGCCAUGAGGAUAUCGUGUCAAGACAGGCAAGUGACCGUACAUGAGGAUCACCCAUGUAAACGAGAAGGCAUAGUCAUGG	–	–	17 nM	13.9 nM	–
UCUAUACAUGAGGAUCACCCAUGUCAGGAUAUAAGCACCGGGCGAUUGUCACGCGGCCUUAGAAGGGACAGGAA	–	–	17.4 nM	28.8 nM	–
UCUAUGUUAGGAUAUCUGUUGCAUGCCUGGCCGCGAUGCAAAGAGAAGGAACAUGAGGAUCACCCAUGUCAUAU	–	–	19.3 nM	41.6 nM	–
UCUGUGAUCAACAUGAGGAUCACCCAUGUUACCACCUCUAGGCAGGAUAUGAGCGUACUAAGAAGUCAGAAGGGCCUUUUUACG	–	–	–	–	apparent Kd (MS2 coat protein [2]; [7]): 18.3 nM; apparent Kd (MS2 coat protein [2]; [8]): 10.1 nM
UGACUAAAGGAGAAGGGCCACUCCAUUACUUCGGCAGGAUAUCCAUAAACAUGAGGAUCACCCAUGUACAUACAUUGGACGGCG	–	–	–	–	apparent Kd (MS2 coat protein [2]; [7]): 8.62 nM; apparent Kd (MS2 coat protein [2]; [8]): 7.73 nM
UGAGUAAGCGAGGAUAUUGGGCGCGUACGUGGUCAAGAAGGCGCAACAUGAGGAUCACCCAUGUGCUUCUCUUG	–	–	15.7 nM	29.2 nM	–
UGGUAGCCACACUUCAAACAUCGACAAGAUACCAGUUAAUCAACGAACCCUUGGCAGCUUCGUACAUGAGGAUCACCCAUGUGGA	–	–	–	–	apparent Kd (MS2 coat protein [2]; designed as: OFF switch for theophylline, no ligand): 18.2 nM; apparent Kd (MS2 coat protein [2]; ligand present: theophylline, designed as: OFF switch for theophylline): 23 nM
UGUACAUGAGGAUCACCCAUGUUUGUAUCUUUAUCCGCGCGCAGAAGGUAGCCCAUGGAGACAGCUAAGGAUAUGCGUCACAUA	–	–	21.5 nM	8.83 nM	–
UGUUUUAAAGAGGAUAUGACAACGGUUCCACCGUCAGAAGGCUUUACAUGAGGAUCACCCAUGUACUGGAGUGA	–	–	17.3 nM	81.9 nM	–
UUACAGAAAGGAUAUACAUGAGGAUCACCCAUGUAGUAUGAGUUGGUGAGAGUUCGUGGUAGAAGGUUCCGCAA	–	–	53 nM	55.2 nM	–
UUAGGUUAUAAAGUGACAUGAGGAUCACCCAUGUGCUCACAGAGAAGGUUAUACCUACAGGCUAUAAAGGAUAUCUCCUAAAUU	–	–	12.3 nM	8.73 nM	–
UUCAUGUUAGGAUAUAGUGUAAGAGCGGGCGGGACUCUAUUCUAGAAGGAACAUGAGGAUCACCCAUGUUAAGG	–	–	213 nM	124 nM	–
UUUGCUACCUAGAAGGCUGACGAGACAUGAGGAUCACCCAUGUUGGAAAUUCUUACGGCAAUGGCAGAGGAUAUAGGACGAAAA	–	–	7.66 nM	11.3 nM	–
UUUUUUUAACAGAAGGACAGACAUAUGAGGGACAUGAGGAUCACCCAUGUGUGCUCGCGUAGGCUGUAGGAUAUGUAGUGCUGG	–	–	11.2 nM	8.19 nM	–
